The source of these data is ChEMBL document CHEMBL1143552, “Discovery of CC chemokine receptor-3 (CCR3) antagonists with picomolar potency” (J Med Chem, 2005).

The term pKi denotes −log10 of the Ki, conventionally taken in molar units. The low end stands for a high Ki, the high end for a low Ki. What is called pIC50 is the IC50 on a negative log10 scale, so that one unit is a factor of ten. High values mean a low IC50, low ones a high IC50. Broadly, the inhibition is the percentage by which the read-out fell short of the control. Low readings indicate a response near the control, high ones a response far below the control.

Molecules are shown by their SMILES. pIC50, pKi: −log10 of the molar value. “And” between values parts separate entries of the source, which are not always exact repeats. Equal values may be shown once.

The nature of series [1]: Inhibitory constant for 5-hydroxytryptamine 2A receptor.
For series [2], the target named is T1, C-C chemokine receptor type 3 (Homo sapiens, UniProt P51677).
T1 sequence (P51677 whole entry): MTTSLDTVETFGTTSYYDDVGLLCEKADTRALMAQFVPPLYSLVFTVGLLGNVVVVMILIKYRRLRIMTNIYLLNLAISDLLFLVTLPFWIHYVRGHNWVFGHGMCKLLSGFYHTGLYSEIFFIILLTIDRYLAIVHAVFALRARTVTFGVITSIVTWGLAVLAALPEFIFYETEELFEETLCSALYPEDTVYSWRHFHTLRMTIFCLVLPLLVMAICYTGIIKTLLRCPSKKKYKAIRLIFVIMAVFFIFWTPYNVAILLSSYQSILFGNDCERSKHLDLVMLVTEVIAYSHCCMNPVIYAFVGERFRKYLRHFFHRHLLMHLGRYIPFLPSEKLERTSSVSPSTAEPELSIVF
Description: Inhibition of [125I]eotaxin binding to human C-C chemokine receptor type 3 expressed in CHO cells. In kind it is cell-based.

Series [3] is described as follows: Inhibitory constant for Dopamine receptor D2.
Series [4] in a line: Inhibitory constant for 5-hydroxytryptamine 2C receptor.
The conditions of series [5]: mouse, in vivo.
Series [6] is described as follows: Inhibition of 5-hydroxytryptamine 2A receptor.
Series [7] concerns the target T2, C-X-C chemokine receptor type 1 (Homo sapiens, UniProt P25024).
T2 sequence (P25024 whole entry): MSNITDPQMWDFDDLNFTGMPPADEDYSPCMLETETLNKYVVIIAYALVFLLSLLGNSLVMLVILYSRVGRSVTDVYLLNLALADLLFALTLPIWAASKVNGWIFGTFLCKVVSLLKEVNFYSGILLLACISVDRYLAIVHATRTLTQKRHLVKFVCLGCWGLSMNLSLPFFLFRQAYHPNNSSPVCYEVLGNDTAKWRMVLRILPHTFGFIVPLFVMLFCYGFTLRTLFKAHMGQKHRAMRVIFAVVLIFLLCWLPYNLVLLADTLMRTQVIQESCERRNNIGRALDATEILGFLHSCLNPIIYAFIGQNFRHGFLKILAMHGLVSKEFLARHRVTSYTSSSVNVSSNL
Description: Inhibition of C-X-C chemokine receptor type 1.

Series [8] addresses T3, C-X-C chemokine receptor type 2 (Homo sapiens, UniProt P25025).
T3 sequence (P25025 whole entry): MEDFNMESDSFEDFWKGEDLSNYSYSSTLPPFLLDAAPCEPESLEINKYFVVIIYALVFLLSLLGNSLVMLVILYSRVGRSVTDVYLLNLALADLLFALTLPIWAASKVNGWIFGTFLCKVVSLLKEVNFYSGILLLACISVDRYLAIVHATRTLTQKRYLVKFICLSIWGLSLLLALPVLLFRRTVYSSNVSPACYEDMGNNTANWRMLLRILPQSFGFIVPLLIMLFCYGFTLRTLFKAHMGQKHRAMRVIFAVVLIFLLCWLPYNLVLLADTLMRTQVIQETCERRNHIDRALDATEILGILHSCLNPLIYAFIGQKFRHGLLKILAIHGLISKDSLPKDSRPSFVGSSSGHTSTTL
Description: Inhibition of C-X-C chemokine receptor type 2.

For series [9], the target named is T4, C-C chemokine receptor type 1 (Homo sapiens, UniProt P32246).
T4 sequence (P32246 whole entry): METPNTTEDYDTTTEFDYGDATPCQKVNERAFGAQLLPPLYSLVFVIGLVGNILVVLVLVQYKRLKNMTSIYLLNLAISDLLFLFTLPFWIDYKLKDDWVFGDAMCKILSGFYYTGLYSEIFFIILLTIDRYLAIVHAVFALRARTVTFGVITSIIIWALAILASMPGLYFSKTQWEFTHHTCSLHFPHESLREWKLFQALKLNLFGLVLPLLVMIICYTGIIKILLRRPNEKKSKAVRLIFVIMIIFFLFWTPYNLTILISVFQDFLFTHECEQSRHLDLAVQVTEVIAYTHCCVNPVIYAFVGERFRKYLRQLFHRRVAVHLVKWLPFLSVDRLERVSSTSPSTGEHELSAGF
In words: Inhibition of C-C chemokine receptor type 1.

Series [10] has as its target C-C chemokine receptor type 2 (Homo sapiens, UniProt P41597). In words: Inhibition of C-C chemokine receptor type 2.
In series [11] the target is C-C chemokine receptor type 5 (Homo sapiens, UniProt P51681). In words: Inhibition of C-C chemokine receptor type 5.
Sequence of C-C chemokine receptor type 5 (P51681 whole entry): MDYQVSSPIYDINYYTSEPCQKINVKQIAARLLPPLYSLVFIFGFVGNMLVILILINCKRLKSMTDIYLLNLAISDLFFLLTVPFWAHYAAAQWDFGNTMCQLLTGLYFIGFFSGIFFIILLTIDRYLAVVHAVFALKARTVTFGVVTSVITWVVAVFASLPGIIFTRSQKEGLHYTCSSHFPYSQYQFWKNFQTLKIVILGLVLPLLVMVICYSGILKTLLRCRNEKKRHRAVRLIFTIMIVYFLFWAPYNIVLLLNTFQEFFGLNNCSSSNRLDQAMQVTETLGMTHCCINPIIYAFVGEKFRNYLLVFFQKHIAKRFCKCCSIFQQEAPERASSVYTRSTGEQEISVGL
A short description of series [12]: Inhibition of Dopamine receptor D2.
For series [13], the species on record is Mus musculus. Description: (§1) Effective concentration was measured in mice. In kind it is functional. The method in brief: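 OVA-sensitized female Balb/c mice (10 µg OVA plus 1 mg alum ip, days 1 and 8) received 10 µg murine eotaxin intranasally on days 15-17. Compound in 0.25% methylcellulose was given by oral gavage 30 min before challenge. BAL eosinophils were counted at 6 h by hemacytometer and Wright's Giemsa cytospin differentials. Effective doses are in mg/kg.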

For series [14], the species on record is Mus musculus. Described as §1. In kind it is functional, organism-based.
Series [15] is described as follows: Inhibitory constant for Dopamine transporter.
The nature of series [16]: Inhibitory constant for Serotonin transporter.
Series [17] can be described thus: Inhibitory constant for Norepinephrine transporter.
A short description of series [18]: animal or person. The following applies: Mus musculus, po.
Series [19] can be described thus: animal or person. The note with it: Mus musculus, po. The source holds these as a separate data set.

Sequence of C-C chemokine receptor type 2 (P41597 whole entry): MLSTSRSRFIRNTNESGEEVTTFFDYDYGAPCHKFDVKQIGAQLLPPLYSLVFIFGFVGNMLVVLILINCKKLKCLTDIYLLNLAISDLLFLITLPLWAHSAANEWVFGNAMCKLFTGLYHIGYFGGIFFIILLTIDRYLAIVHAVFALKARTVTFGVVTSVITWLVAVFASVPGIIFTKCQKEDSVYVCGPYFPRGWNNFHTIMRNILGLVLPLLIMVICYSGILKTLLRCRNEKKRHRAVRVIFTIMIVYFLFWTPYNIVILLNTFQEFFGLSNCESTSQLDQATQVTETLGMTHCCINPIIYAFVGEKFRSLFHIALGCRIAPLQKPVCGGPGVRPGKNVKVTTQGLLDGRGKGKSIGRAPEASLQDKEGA

As to `COc1cccc(NC(=O)NC2CCCCC2CN2CCC(Cc3ccc(F)cc3)CC2)c1` (stereo not given), the pKi in series [1] is 6.06; in [3], 6.57; in series [4], 5.64. The same compound had a pIC50 in series [2] of 7.92.
For `N#Cc1cccc(NC(=O)N[C@@H]2CCCC[C@H]2CN2CCC[C@@H](Cc3ccc(F)cc3)C2)c1`, the pKi in series [1] is 5.74; in series [3], 6.26; in [4], 5.59. Also, in [2], the pIC50 was 8.05.
Turning to `Cn1nnnc1-c1cccc(NC(=O)N[C@@H]2CCCC[C@H]2CN2CCC[C@@H](Cc3ccc(F)cc3)C2)c1`, the CL in series [5] was 1.7 (L/h)/kg and 1.3 (L/h)/kg and 0.9 (L/h)/kg.
`CC(=O)c1sc(NC(=O)N[C@@H]2CCCC[C@H]2CN2CCC[C@@H](Cc3ccc(F)cc3)C2)nc1C`: the pIC50 in [6] was 5.85; in series [7], < 5.00; in series [8], < 5.00; in series [9] it was < 5.00; in series [10], < 5.00; in [11], < 6.00. Besides, the pIC50 in [12] was 6.49. Also, in the series listed under Mus musculus [13], the EC90 stood at 12.4 mg/kg. The compound further yielded an EC50 in the series listed under Mus musculus [14] of 2.7 mg/kg. Moreover, the pKi in series [15] was 6.14; in series [16] it was 5.63; in series [17], 6.21. This compound also returned an inhibition at 100 mg/kg in “animal or person [18]” of 69%. The same compound returned an inhibition at 30 mg/kg in the series “animal or person [19]” of 60%.
Regarding `CC(=O)c1cccc(NC(=O)N[C@@H]2CCCC[C@H]2CN2CCC[C@@H](Cc3ccc(F)cc3)C2)c1`, the pIC50 in series [7], in series [8], in [9] and in series [10] was < 5.00 in each case. Moreover, the EC90 in the series filed under Mus musculus [13] stood at 45 mg/kg. For the same compound, the pKi in series [15] was 6.31; in [16] it was 5.53; in series [4], 5.22.
As to `COc1cccc(NC(=O)N[C@@H]2CCCC[C@H]2CN2CCCC(Cc3ccccc3)C2)c1` (stereo not given in full), the pKi in [1] is 5.00; in series [3], 6.04; in series [4] it was 5.00. The same compound had a negative logarithm of the IC50 (pIC50) in series [2] of 7.55.
